PfM18AAP inh = PfM18AAP inhibitors, malaria aminopeptidase, primary screen, biochemical, QFRET, recombinant enzyme; AID 1822, 2009; H-Glu-NHMec fluorogenic cleavage; inhibition, % at 7.35 µM; actives 1.2% (n = 290,000); M18 aspartyl aminopeptidase (Plasmodium falciparum 3D7);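 active = inhibition above the campaign mean inhibition over all tested compounds plus 3 SD, cut at about 28% in these data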;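 also: 0% = plate median of test compound wells and 100% = 2 mM ZnCl2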
A3A deaminase = APOBEC3A ssDNA deaminase inhibitors, primary screen, selectivity assay for APOBEC3G inhibitor project, biochemical, FAM/TAMRA oligo cleavage fluorescence | inhibition, % at 20 µM | DNA dC->dU-editing enzyme APOBEC-3A (Homo sapiens), P31941 | AID 493011, 2011 | recombinant A3A, FAM/TAMRA ssDNA deamination fluorescence | actives 0.41% (n = 330,000);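 active = at least 40% inhibition at 20 µM here, with at most 30% in a related deaminase screen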;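 also: plate controls were A3A with DMSO for no effect and wells lacking A3A enzyme for full effect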
HKDC1 inhibitor = HKDC1 hexokinase inhibitors, primary screen, biochemical, fluorescence, uHTS. actives 0.16% (n = 340,000). inhibition, % at 20 µM. recombinant HKDC1, G6PDH/diaphorase resazurin coupled fluorescence;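 active = inhibition above about 35% when tested at 20 µM, limit read from the data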;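 also: plate controls were DMSO wells with enzyme for no effect and DMSO wells lacking enzyme for full effect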
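Test system: recombinant HKDC1 (HK5) hexokinase enzyme, produced in-house; Amount: enzyme 5 µg/mL final; Buffer or medium: Tris pH 8.0 buffer with MgCl2, Tween-20, BSA, BME; Reagent: glucose and ATP substrates; Doses: 20 µM test compound, 1% DMSO; Incubation: 90 min reaction incubation at room temperature, dark; Detection: resorufin fluorescence at 613 nm.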
UBC9 SUMO inh = inhibitors of in vitro SUMOylation cascade, primary screen, biochemical, HTRF, uHTS; SUMO-conjugating enzyme UBC9 (Homo sapiens), P63279; HTRF SUMOylation assay, SAE1/SAE2 + UBC9; inhibition, % at 35 µM; actives 0.36% (n = 290,000); in the data active = inhibition above about 50%, passing the limit was not always enough
Target sequence (P63279 whole entry, looked up): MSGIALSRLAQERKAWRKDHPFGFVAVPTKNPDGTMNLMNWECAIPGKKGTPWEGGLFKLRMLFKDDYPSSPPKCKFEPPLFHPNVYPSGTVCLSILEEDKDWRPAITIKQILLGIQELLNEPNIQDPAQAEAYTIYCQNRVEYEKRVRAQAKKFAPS
PfGluPho inh = PfG6PD enzyme inhibitors, primary screen, biochemical, fluorescence intensity, uHTS | glucose-6-phosphate dehydrogenase-6-phosphogluconolactonase (Plasmodium falciparum 3D7) | PfGluPho enzyme, NADPH resazurin-diaphorase fluorescence | inhibition, % at 20 µM | actives 0.78% (n = 350,000) | AID 504690, 2011;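 active = inhibition reaching at least a set limit at 20 µM in the primary screen, cut at about 59% in these data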;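 also: 0% = DMSO wells with substrate and 100% = DMSO wells lacking glucose-6-phosphate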
A3G deaminase = APOBEC3G DNA deaminase inhibitors, primary screen, biochemical, fluorescence, single-stranded DNA substrate, uHTS. inhibition, % at 20 µM. AID 493012, 2011. recombinant A3G, ssDNA deamination FAM/TAMRA fluorescence. actives 0.28% (n = 330,000);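 active = inhibition of at least 40% at 20 µM, with no more than 30% in the related APOBEC3A deaminase screen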;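 also: plate controls were DMSO wells with A3G for no effect and wells lacking A3G enzyme for full effect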
Target sequence (Q9HC16 whole entry, looked up): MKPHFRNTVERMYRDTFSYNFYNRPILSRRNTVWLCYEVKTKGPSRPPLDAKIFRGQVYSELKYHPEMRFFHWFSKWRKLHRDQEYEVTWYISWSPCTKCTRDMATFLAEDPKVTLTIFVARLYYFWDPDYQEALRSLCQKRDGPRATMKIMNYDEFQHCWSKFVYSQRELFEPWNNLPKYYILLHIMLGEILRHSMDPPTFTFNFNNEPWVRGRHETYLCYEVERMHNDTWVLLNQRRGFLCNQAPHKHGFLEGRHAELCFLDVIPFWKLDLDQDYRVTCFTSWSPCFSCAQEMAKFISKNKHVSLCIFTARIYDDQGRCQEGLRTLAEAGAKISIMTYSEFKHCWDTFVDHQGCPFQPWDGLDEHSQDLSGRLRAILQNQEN
Starred values were filed as active, the others as inactive; ? = inconclusive; nt = no result given. The list is not random: actives were taken first. Their share in the collection is about 2.4%.

SMILES	PfM18AAP inh	A3A deaminase	HKDC1 inhibitor	UBC9 SUMO inh	PfGluPho inh	A3G deaminase
CSc1nc2[nH]ncc2c(=O)n1-c1ccccc1	61*	0	-7	16	23	0
O=C(Nc1ccc(C(=O)O)cc1)/C(=C\c1ccco1)NC(=O)c1ccccc1Cl	30*	2	-7	2	13	-8
Cc1ccc(NC(=O)Cc2noc3ccccc23)cc1	-2	0	-12	11	3	-3
C/C(Cl)=C\Cn1c(NCCCn2ccnc2)nc2c1c(=O)n(C)c(=O)n2C	-9	-6	-4	29	-7	-4
Cc1ccc(-c2nc3ccccc3nc2NN)cc1	31*	-2	2	13	1	4
Cc1sc2c3ccsc3ccc2[n+]1C	30*	52	8	11	59	32
Cc1ccc(-c2ccc(CN3C(C)C(=O)N(Cc4cn(Cc5ccco5)nn4)CCS3(=O)=O)cc2)cc1 (stereo not given)	nt	nt	nt	nt	32	nt
Cc1c(C(=O)Nc2ccc(S(=O)(=O)N(C)C3CCN(C)CC3)cc2)oc2ccccc12	nt	1	-4	nt	32	-5
COc1cc(/C=C/C(=O)c2ccc3c(c2)OCO3)cc(Cl)c1O	32*	-14	6	-20	10	-37
COCCNc1nc(-c2cc(C(=O)Nc3ccccc3)on2)cc(C(C)C)n1	nt	-1	nt	nt	nt	-1
O=C(/C(=N\O)n1cncn1)c1ccc(Cl)cc1Cl	1	-4	-11	0	-15	-6
CC(=O)Nc1ccc(NC(C)=O)s1	-103	-4	1	7	1	-5
O=S(=O)(NCc1ccc(C(F)(F)F)cc1)c1ccc(-n2cnnn2)cc1	1	-2	-3	7	9	-4
O=C(C1CCN(S(=O)(=O)c2ccccc2)CC1)N1CCCCC1	0	-4	-4	-13	-4	-1
c1ccc(C2CSc3ccccc3N2)cc1 (stereo not given)	41*	-3	-2	-3	26	3
COc1cc(NC(=S)Nc2cccc(Cl)c2Cl)c(OC)cc1Cl	29*	-19	-2	-26	11	-4
O=C1/C(=C\c2cc(Br)cc(Br)c2O)SC(=S)N1Cc1ccccc1	20	0	15	59*	-1	1
Cc1ccc(CN2CC(C(=O)Nc3ccc4c(C)cc(=O)oc4c3)CC2=O)cc1 (stereo not given)	-6	6	-1	25	2	0
COc1ccc(OC)c(C2=NS(=O)(=O)N(C)C(C(=O)NCc3cccs3)=C2)c1	0	-1	4	5	-10	-3
Cc1ccccc1Nc1cccc2nonc12	5	5	-1	92*	14	-7
CC(=O)c1cnc(N(C)C)s1	-4	1	-7	3	0	-1
Cc1ccc(C2C(C#N)=C(N)SC(N)=C2C#N)c(C)c1	-2	-1	11	29	39	0
O=C(/C=C/c1ccc(OCCCF)cc1)NCc1ccc(Cl)c(Cl)c1	5	2	-4	-6	5	-6
CCCCn1c(NC(C)=O)c(C#N)c2nc3ccccc3nc21	11	-1	5	102*	55	-2
CCCNC(=O)c1ccc2c(=O)n(Cc3ccco3)c(=S)[nH]c2c1	10	3	0	64*	4	-2
SMILES	PfM18AAP inh	A3A deaminase	HKDC1 inhibitor	UBC9 SUMO inh	PfGluPho inh	A3G deaminase
O=[N+]([O-])c1ccc(/C=N/n2c(C3CCCCC3)n[nH]c2=S)cc1	3	-3	-2	16	37	37
COc1ccc(C=Nc2cccnc2N)cc1	31*	-3	2	16	9	-2
Cc1ccc(-n2c(Cc3cccn3C)nnc2SCC(=O)NCc2ccc3c(c2)OCO3)cc1	30*	-1	-3	0	-10	-7
O=C(Cn1ccc(=O)[nH]c1=O)NCCO	3	2	2	-4	-11	-12
Cc1cc2nc3c(=O)n(CCc4ccccc4)c(=O)[nH]c3nc2cc1N	34*	-11	27	46	40	-26
O=C(CCO)c1ccc(O)cc1	56*	11	7	50	-1	-1
COc1ccc(NC(=O)NNC(=O)c2ccc(-c3ccccc3)cc2)c(OC)c1	-7	0	2	19	-13	-6
O=C(NC(=S)NNC(=O)c1ccccc1F)c1cccnc1	29*	-3	-11	3	-8	12
O=[N+]([O-])c1ccc(C2CC(c3ccccc3)=Nc3ccccc3S2)cc1 (stereo not given)	32*	4	3	10	15	6
O=C(O)/C=C/c1ccc(O)c(O)c1	82*	-5	-5	-22	22	-4
CCCOc1ccc(Cl)cc1/C=C1/C(=O)ON=C1C	16	-6	5	-6	10	-6
Oc1ccc(N=Cc2ccc(O)c(O)c2)cc1	46*	12	25	?	67*	39
O=C(O)CCCCCn1c(SCC(=O)c2ccc(O)c(O)c2)nc2ccsc2c1=O	47*	-3	-4	16	-23	-6
CCOc1cc(CNc2ccc(O)cc2)ccc1OCc1ccc(Cl)cc1Cl	14	-2	19	28	88*	9
N#C/C(=C\c1cccc2ccccc12)c1nn(-c2ccccc2)c(N)c1C#N	3	-5	-11	nt	8	-9
Cc1cccc(C)c1NC(=O)CN(C)C(=O)c1cc([N+](=O)[O-])ccc1N1CCOCC1	-10	2	-7	3	26	7
COc1ccccc1N1CCN(C(=O)c2cc(C(C)(C)C)oc2C)CC1	29*	-2	1	-6	-4	-9
Nc1ncnc2c1CN(Cc1ccccc1)CC2	nt	nt	-10	nt	7	nt
Cc1cccc(-c2nc(CS(=O)CC(=O)NCC3CCCO3)c(C)o2)c1 (stereo not given)	-3	-2	-7	0	1	1
CC(=O)c1ccc(NC(=S)NCCc2ccc(S(N)(=O)=O)cc2)cc1	0	-1	0	10	-15	-6
COCCN(Cc1cc2cc3c(cc2nc1Cl)OCO3)C(=O)Nc1ccc(F)cc1	-8	-4	-8	-6	25	-7
COc1ccc(-c2nnc(SC(C)C(=O)Nc3nccs3)n2-c2ccccc2)cc1OC (stereo not given)	-4	-4	-2	11	7	-3

Screening data (PubChem)
